Test results reported in ChEMBL document CHEMBL4689842, “EUbOPEN Chemogenomics Library wave 1” (2021).

Test system: HEK-293T
Assay: Multiplex assay against HEK293T;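 for Population Tubulin-Different-Phenotype (%): share of the cells with healthy nuclei that show this phenotype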
Format: toxicity, cell-based
Settings: human
Outline: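 Live cells were stained at seeding with Hoechst33342, BioTracker Green Microtubule Cytoskeleton Dye, MitoTracker Red and Annexin V Alexa Fluor 680, then imaged on a CQ1 microscope at 37°C and 5% CO2 after compound addition. CellPathfinder machine-learning gating split cells into Hoechst high-intensity objects or normal cells. Normal cells were split into healthy, pyknosed or fragmented nuclei, and pyknosed cells into mitotic or apoptotic. Tubulin, mitochondrial-mass and membrane-permeability phenotypes are per cents of healthy-nucleus cells.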

[1] = 12 h, 1 µM, compound concentration 1 uM, replicate 1
[2] = 12 h, 1 µM, compound concentration 1 uM, replicate 2
[3] = 12 h, 10 µM, compound concentration 10 uM, replicate 1
[4] = 12 h, 10 µM, compound concentration 10 uM, replicate 2
[5] = 24 h, 1 µM, compound concentration 1 uM, replicate 1
[6] = 24 h, 1 µM, compound concentration 1 uM, replicate 2
[7] = 24 h, 10 µM, compound concentration 10 uM, replicate 1
[8] = 24 h, 10 µM, compound concentration 10 uM, replicate 2
[9] = 48 h, 1 µM, compound concentration 1 uM, replicate 1
[10] = 48 h, 1 µM, compound concentration 1 uM, replicate 2
[11] = 48 h, 10 µM, compound concentration 10 uM, replicate 1
[12] = 48 h, 10 µM, compound concentration 10 uM, replicate 2

With `COc1cc(N2CCN(C)CC2)ccc1Nc1ncc2c(n1)N(C)c1ccccc1C(=O)N2C` the “Population Apoptotic (%)” value [1] was 46%, the “Population Fragmented Nuclei (%)” value [1] was 8% and the “Population Healthy Nuclei (%)” value [1] was 45%. For the same compound, the “Population Hoechst High Intensity Objects (%)” value [1] was 6%, the “Population Membrane Permeable-Phenotype (%)” value [1] was 1% and the “Population Mitochondria Different-Phenotype (%)” value [1] was 90%. The “Population Mitotic Cells (%)” value [1] was 53%, the “Population Normal (%)” value [1] was 93% and the “Population Pyknosed Nuclei (%)” value [1] was 45%. For the same compound, the “Population Tubulin-Different-Phenotype (%)” value [1] was 40%, the “Total Cell Count” value [1] was 359 and the “Population Apoptotic (%)” value [2] was 18%. The “Population Fragmented Nuclei (%)” value [2] was 3%, the “Population Healthy Nuclei (%)” value [2] was 37% and the “Population Hoechst High Intensity Objects (%)” value [2] was 3%. For the same compound, the “Population Membrane Permeable-Phenotype (%)” value [2] was 6%, the “Population Mitochondria Different-Phenotype (%)” value [2] was 42% and the “Population Mitotic Cells (%)” value [2] was 82%. For the same compound, the “Population Normal (%)” value [2] was 96%, the “Population Pyknosed Nuclei (%)” value [2] was 58% and the “Population Tubulin-Different-Phenotype (%)” value [2] was 23%. For the same compound, the “Total Cell Count” value [2] was 176, the “Population Apoptotic (%)” value [3] was 62% and the “Population Fragmented Nuclei (%)” value [3] was 12%. The “Population Healthy Nuclei (%)” value [3] was 17%, the “Population Hoechst High Intensity Objects (%)” value [3] was 13% and the “Population Membrane Permeable-Phenotype (%)” value [3] was 23%. The “Population Mitochondria Different-Phenotype (%)” value [3] was 92%, the “Population Mitotic Cells (%)” value [3] was 37% and the “Population Normal (%)” value [3] was 86%. For the same compound, the “Population Pyknosed Nuclei (%)” value [3] was 70%, the “Population Tubulin-Different-Phenotype (%)” value [3] was 84% and the “Total Cell Count” value [3] was 172. The “Population Apoptotic (%)” value [4] was 58%, the “Population Fragmented Nuclei (%)” value [4] was 8% and the “Population Healthy Nuclei (%)” value [4] was 15%. For the same compound, the “Population Hoechst High Intensity Objects (%)” value [4] was 6%, the “Population Membrane Permeable-Phenotype (%)” value [4] was 7% and the “Population Mitochondria Different-Phenotype (%)” value [4] was 96%. For the same compound, the “Population Mitotic Cells (%)” value [4] was 41%, the “Population Normal (%)” value [4] was 93% and the “Population Pyknosed Nuclei (%)” value [4] was 76%. For the same compound, the “Population Tubulin-Different-Phenotype (%)” value [4] was 100%, the “Total Cell Count” value [4] was 190 and the “Population Apoptotic (%)” value [5] was 38%. For the same compound, the “Population Fragmented Nuclei (%)” value [5] was 4%, the “Population Healthy Nuclei (%)” value [5] was 58% and the “Population Hoechst High Intensity Objects (%)” value [5] was 6%. The “Population Membrane Permeable-Phenotype (%)” value [5] was 1%, the “Population Mitochondria Different-Phenotype (%)” value [5] was 75% and the “Population Mitotic Cells (%)” value [5] was 61%. For the same compound, the “Population Normal (%)” value [5] was 93%, the “Population Pyknosed Nuclei (%)” value [5] was 37% and the “Population Tubulin-Different-Phenotype (%)” value [5] was 26%. The “Total Cell Count” value [5] was 423, the “Population Apoptotic (%)” value [6] was 9% and the “Population Fragmented Nuclei (%)” value [6] was 5%. The “Population Healthy Nuclei (%)” value [6] was 48%, the “Population Hoechst High Intensity Objects (%)” value [6] was 2% and the “Population Membrane Permeable-Phenotype (%)” value [6] was 7%. For the same compound, the “Population Mitochondria Different-Phenotype (%)” value [6] was 40%, the “Population Mitotic Cells (%)” value [6] was 90% and the “Population Normal (%)” value [6] was 97%. The “Population Pyknosed Nuclei (%)” value [6] was 45%, the “Population Tubulin-Different-Phenotype (%)” value [6] was 22% and the “Total Cell Count” value [6] was 225. The “Population Apoptotic (%)” value [7] was 69%, the “Population Fragmented Nuclei (%)” value [7] was 9% and the “Population Healthy Nuclei (%)” value [7] was 19%. The “Population Hoechst High Intensity Objects (%)” value [7] was 10%, the “Population Membrane Permeable-Phenotype (%)” value [7] was 13% and the “Population Mitochondria Different-Phenotype (%)” value [7] was 96%. The “Population Mitotic Cells (%)” value [7] was 30%, the “Population Normal (%)” value [7] was 89% and the “Population Pyknosed Nuclei (%)” value [7] was 71%. The “Population Tubulin-Different-Phenotype (%)” value [7] was 93%, the “Total Cell Count” value [7] was 170 and the “Population Apoptotic (%)” value [8] was 76%. For the same compound, the “Population Fragmented Nuclei (%)” value [8] was 7%, the “Population Healthy Nuclei (%)” value [8] was 20% and the “Population Hoechst High Intensity Objects (%)” value [8] was 5%. For the same compound, the “Population Membrane Permeable-Phenotype (%)” value [8] was 2%, the “Population Mitochondria Different-Phenotype (%)” value [8] was 94% and the “Population Mitotic Cells (%)” value [8] was 23%. The “Population Normal (%)” value [8] was 94%, the “Population Pyknosed Nuclei (%)” value [8] was 72% and the “Population Tubulin-Different-Phenotype (%)” value [8] was 97%. The “Total Cell Count” value [8] was 195, the “Population Apoptotic (%)” value [9] was 36% and the “Population Fragmented Nuclei (%)” value [9] was 8%. The “Population Healthy Nuclei (%)” value [9] was 71%, the “Population Hoechst High Intensity Objects (%)” value [9] was 8% and the “Population Membrane Permeable-Phenotype (%)” value [9] was 1%. For the same compound, the “Population Mitochondria Different-Phenotype (%)” value [9] was 23%, the “Population Mitotic Cells (%)” value [9] was 63% and the “Population Normal (%)” value [9] was 91%. The “Population Pyknosed Nuclei (%)” value [9] was 19%, the “Population Tubulin-Different-Phenotype (%)” value [9] was 11% and the “Total Cell Count” value [9] was 613. For the same compound, the “Population Apoptotic (%)” value [10] was 18%, the “Population Fragmented Nuclei (%)” value [10] was 6% and the “Population Healthy Nuclei (%)” value [10] was 72%. The “Population Hoechst High Intensity Objects (%)” value [10] was 2%, the “Population Membrane Permeable-Phenotype (%)” value [10] was 6% and the “Population Mitochondria Different-Phenotype (%)” value [10] was 7%. The “Population Mitotic Cells (%)” value [10] was 81%, the “Population Normal (%)” value [10] was 97% and the “Population Pyknosed Nuclei (%)” value [10] was 20%. The “Population Tubulin-Different-Phenotype (%)” value [10] was 16%, the “Total Cell Count” value [10] was 357 and the “Population Apoptotic (%)” value [11] was 69%. For the same compound, the “Population Fragmented Nuclei (%)” value [11] was 16%, the “Population Healthy Nuclei (%)” value [11] was 33% and the “Population Hoechst High Intensity Objects (%)” value [11] was 15%. The “Population Membrane Permeable-Phenotype (%)” value [11] was 3%, the “Population Mitochondria Different-Phenotype (%)” value [11] was 100% and the “Population Mitotic Cells (%)” value [11] was 30%. For the same compound, the “Population Normal (%)” value [11] was 84%, the “Population Pyknosed Nuclei (%)” value [11] was 49% and the “Population Tubulin-Different-Phenotype (%)” value [11] was 91%. The “Total Cell Count” value [11] was 210, the “Population Apoptotic (%)” value [12] was 70% and the “Population Fragmented Nuclei (%)” value [12] was 11%. The “Population Healthy Nuclei (%)” value [12] was 28%, the “Population Hoechst High Intensity Objects (%)” value [12] was 10% and the “Population Membrane Permeable-Phenotype (%)” value [12] was 1%. The “Population Mitochondria Different-Phenotype (%)” value [12] was 96%, the “Population Mitotic Cells (%)” value [12] was 29% and the “Population Normal (%)” value [12] was 89%. The “Population Pyknosed Nuclei (%)” value [12] was 59%, the “Population Tubulin-Different-Phenotype (%)” value [12] was 94% and the “Total Cell Count” value [12] was 211.
